Beta cell apopt: beta cell apoptosis inhibition | INS-1E cytokine-induced death, ATP luminescence, 48 h; percent of positive-control rescue, neutral wells zero | protection from apoptosis, % (no concentration beside the values) | 0.8% of 300,000 active | AID 435005;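 active = Every replicate reaches about 75%, or at least half do and their mean reaches it too, limit read from the data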;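 note: 0% = cytokine-treated negative control wells and 100% = positive control rescue; higher means more ATP so stronger rescue from cytokine killing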
Mdm2-MdmX inh: human Mdm2/MdmX binding inhibition | O15151+Q00987 | SaOS-2 split-luciferase Mdm2/MdmX complementation, luminescence | inhibition, % at 8 µM | 3% of 330,000 active | AID 485346;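 active = inhibition of at least 50% at 8 µM in the primary screen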
Target sequence (O15151 whole entry, looked up): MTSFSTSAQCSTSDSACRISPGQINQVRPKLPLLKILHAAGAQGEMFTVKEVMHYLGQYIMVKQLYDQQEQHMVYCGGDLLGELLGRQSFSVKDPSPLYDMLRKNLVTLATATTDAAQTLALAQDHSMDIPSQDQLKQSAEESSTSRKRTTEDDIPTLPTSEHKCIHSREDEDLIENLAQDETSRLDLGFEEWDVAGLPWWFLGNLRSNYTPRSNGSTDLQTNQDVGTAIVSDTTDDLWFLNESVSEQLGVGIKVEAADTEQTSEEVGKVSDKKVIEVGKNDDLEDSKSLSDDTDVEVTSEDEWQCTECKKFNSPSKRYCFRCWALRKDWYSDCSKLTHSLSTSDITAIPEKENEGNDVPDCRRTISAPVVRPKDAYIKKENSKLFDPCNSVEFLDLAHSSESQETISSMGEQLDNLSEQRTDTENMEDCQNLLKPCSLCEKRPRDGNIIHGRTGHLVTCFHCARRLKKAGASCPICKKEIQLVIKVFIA
Target sequence (Q00987 whole entry, looked up): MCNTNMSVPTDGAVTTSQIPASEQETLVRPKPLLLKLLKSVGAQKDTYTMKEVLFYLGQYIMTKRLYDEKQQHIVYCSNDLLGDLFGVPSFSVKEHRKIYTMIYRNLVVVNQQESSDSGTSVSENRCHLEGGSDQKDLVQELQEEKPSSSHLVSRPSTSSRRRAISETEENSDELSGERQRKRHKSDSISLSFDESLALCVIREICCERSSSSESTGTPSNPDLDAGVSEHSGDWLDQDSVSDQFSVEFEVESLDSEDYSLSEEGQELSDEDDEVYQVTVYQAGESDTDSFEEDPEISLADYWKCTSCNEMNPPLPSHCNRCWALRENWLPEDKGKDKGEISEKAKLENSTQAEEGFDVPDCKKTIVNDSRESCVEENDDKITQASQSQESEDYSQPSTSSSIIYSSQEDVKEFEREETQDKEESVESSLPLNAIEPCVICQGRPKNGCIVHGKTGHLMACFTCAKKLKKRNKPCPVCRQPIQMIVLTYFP
L major viab: Leishmania major promastigote growth inhibition; Leishmania major promastigotes, resazurin fluorescence viability; inhibition, % at 10 µM; 9% of 200,000 active; AID 1063; in the data active = inhibition above about 50%;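 note: promastigotes grown with compound for 44 hours at 28 °C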
T cruzi repl: blocks replication of Trypanosoma cruzi. 1.4% of 300,000 active. inhibition, % (concentration not given with the values). T. cruzi beta-gal in NIH3T3, luminescence, 90 h;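 active = mean inhibition across valid replicates above about 55%, limit read from the data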;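 note: signal also drops with host cell toxicity which is not excluded here; 0% = plate median of DMSO wells and 100% = zero luminescence signal; higher percent means less beta-gal luminescence so fewer parasites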
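System: NIH/3T3 fibroblasts plus reporter T. cruzi. Medium: DMEM plus 2% FBS. Probe or stimulus: 5000 reporter trypomastigotes per well. Compound: single 50 nL compound addition per well in DMSO. Incubation: co-culture of at least 90 h after 3 h attachment. Detection: GalScreen β-gal luminescence, detergent lysis, 60 min. Evaluation: parasite load inhibition, %.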
CSC inhib: cancer stem cell inhibition; cancer stem cell-like cells viability, luminescence; inhibition, % at 7.5 µM; 1.1% of 300,000 active; in the data active = inhibition above about 75%; tested in HMLE shEcad cells
SKKanGAS inh: blocks kanamycin growth of S. pyogenes SKKanGAS strain | BacTiter-Glo, 6 h | inhibition, % at 7.5 µM | 1.3% of 300,000 active;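 active = mean replicate score, as percent of positive control median, at least 50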;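 note: strain carries kanamycin resistance gene driven by streptokinase promoter and grows in 40 µg/ml kanamycin; loss of luminescence reflects streptokinase promoter inhibition or plain growth inhibition; 0% = median of DMSO wells and 100% = positive control at its reference dose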
* hit, by the source's call; nt = no result given. Sampled rows, rich in hits. Any-hit rate of the full collection: about 9.4%.

SMILES	Beta cell apopt	Mdm2-MdmX inh	L major viab	T cruzi repl	CSC inhib	SKKanGAS inh
N#CCc1nn2c3c(cnc2c1C#N)C(=O)CCC3	0.9	17.0	2.6	5.2	7.6	2.6
C=C(C)COc1ccc(-c2[nH]ncc2-c2ccccc2OC)c(O)c1	0.0	49.3	28.2	-3.0	1.3	12.8
Cc1ccc(Nc2ccc(C(=O)O)cc2[N+](=O)[O-])cc1	-2.8	15.1	nt	2.8	-2.7	2.8
COC(=O)c1cc2occc2n1Cc1ccc(Cl)cc1	-4.7	26.5	56.4*	9.8	7.4	-2.6
Cc1ccc(NC(=O)C(OC(=O)c2cc(C)oc2C)c2ccccc2)cc1 (stereo not given)	2.9	26.3	51.9*	6.9	-0.6	4.9
Cc1nn(C(C)C(=O)N2CCCC2)c(=O)c2nn(-c3ccccc3)c(C)c12 (stereo not given)	-1.6	7.1	nt	55.8*	-10.9	0.0
Cc1cccc(NC(=O)[C@@H]2CCCN2S(=O)(=O)c2ccc(Cl)cc2)c1	-1.6	8.9	nt	nt	-2.9	nt
Cc1cccc(Oc2nc(-c3ccccn3)nc3ccccc23)c1	80.6*	34.8	nt	-2.6	11.0	98.4*
c1ccc2nc(-c3nc4ccccc4[nH]3)ccc2c1	42.7	-123.1	-2.9	-16.6	76.1*	13.9
Cc1ccc(-c2nc3ncccc3o2)cc1NC(=S)NC(=O)c1ccco1	7.0	2.3	1.1	-5.5	6.8	-0.8
CNC(=S)N(Cc1cc2cc(C)cc(C)c2[nH]c1=O)C1CCCC1	-1.9	-5.4	60.1*	23.7	-2.3	-21.7
COCCn1c(C)cc(C(=O)COC(=O)/C=C/c2c(C)nn(C3CCS(=O)(=O)C3)c2Cl)c1C (stereo not given)	nt	15.3	nt	-2.8	-7.7	-0.2
CC(CC(=O)O)CC(=O)Nc1nncs1 (stereo not given)	0.9	2.7	nt	-13.3	-9.9	0.6
CC(=O)c1ccc(-c2ccc(C(=O)N(C)c3c(N)n(Cc4ccccc4)c(=O)[nH]c3=O)o2)cc1	2.1	9.3	nt	-11.3	-6.7	21.5
O=C(NCCCn1ccnc1)Nc1ccc(Cl)c(Cl)c1	-6.1	18.8	95.5*	43.5	-9.9	14.8
COC(=O)CSc1nc(C)cc(C(F)(F)F)c1C#N	-0.5	9.0	1.8	1.4	5.8	3.5
CC(C)Nc1nc(NC(C)C)nc(N(C#N)CCOc2ccc(Cl)cc2Cl)n1	25.7	27.5	81.2*	73.4*	55.5	18.1
Clc1ccccc1CN(Cc1ccco1)Cc1nnnn1C1CCCC1	-16.8	23.1	35.1	23.1	16.3	17.1
Cc1ccc(-c2ccc(/C=N/N=C3/NC(=O)C(CC(=O)O)S3)o2)c([N+](=O)[O-])c1 (stereo not given)	3.7	11.8	99.8*	-16.9	-1.4	7.1
CC1CCN(CC(O)COC2CCC(C(C)(C)C)CC2)CC1 (stereo not given)	-14.3	23.8	92.3*	nt	64.2	nt
COc1ccc(CC(=O)Oc2ccc(C(C)(C)C)cc2)cc1S(=O)(=O)N1CCOCC1	-11.0	10.3	nt	-1.8	-6.9	21.1
Cc1cc(N/N=C/c2ccccc2O)nc(N2CCOCC2)n1	-7.1	25.9	nt	1.4	1.0	1.2
COc1ccc(CNCC(O)(c2ccc(F)cc2)c2ccc(F)cc2)cc1OC	18.4	43.9	nt	12.4	7.4	0.3
COc1ccc(CCN2CCCC(CN(C)C(=O)c3cc(C)oc3C)C2)cc1 (stereo not given)	nt	-62.7	nt	63.3*	-1.1	47.0
CSc1ccccc1OCc1cc(C(=O)NCCCn2nc(C)cc2C)no1	1.0	5.8	nt	18.3	9.7	9.2
SMILES	Beta cell apopt	Mdm2-MdmX inh	L major viab	T cruzi repl	CSC inhib	SKKanGAS inh
COc1cc(C)ccc1OCCCCN1CC(C)OC(C)C1 (stereo not given)	nt	27.8	96.9*	15.2	-5.2	1.2
CCCOC(=O)/C(C(N)=NCc1ccccc1)=C(\O)OCCC	109.4*	1.8	34.4	33.7	45.5	8.7
O=C(Nc1ccccc1)c1sccc1Oc1ccc([N+](=O)[O-])cc1F	-7.4	4.1	84.0*	63.2*	nt	13.6
CSc1cccc(CN2CCN(CCc3ccccc3)C(CCO)C2)c1 (stereo not given)	-1.9	5.4	87.6*	19.2	25.4	5.1
Oc1cccc(/C=C/c2ccc3cccc(O)c3n2)c1	15.9	-90.6	nt	-22.4	87.4*	57.4*
C=CCNS(=O)(=O)c1cccc(C(C)=O)c1	-5.4	-13.2	54.0*	-5.0	20.4	-3.5
BrC(/C=C\c1ccccc1)=N/Nc1nc(N2CCOCC2)nc(N2CCOCC2)n1	-5.0	6.0	14.2	-40.3	6.1	-5.6
CCOC(=O)c1c(C)[nH]c(C(=O)N(C)CC(=O)Nc2ccc(OC)cc2)c1C	3.2	-4.5	nt	nt	nt	nt
CCCCc1nc2cc(C(=O)N3CCCC(COC)C3)ccc2o1 (stereo not given)	2.0	-19.5	nt	1.3	-13.3	-2.6
Cc1ccc(-n2nc3c(c2NC(=O)/C=C\c2ccc4c(c2)OCO4)CSC3)c(C)c1	nt	29.4	99.2*	11.3	-13.0	1.9
NC(=O)c1cc([N+](=O)[O-])ccc1NCc1ccc(N)cc1	6.6	30.5	nt	nt	5.7	nt
Cc1cc(C)c2sc(N(CCN(C)C)C(=O)c3c(F)cccc3F)nc2c1	-5.5	15.7	25.5	49.0	7.4	-11.5
CC1=C(C(=O)N2CCc3ccccc32)C2(CCC(C)CC2)OC1=O (stereo not given)	-4.3	1.0	18.1	59.6*	-4.4	nt
CCCOc1ccc(-c2c(C(=O)N/N=C(\C)c3cccnc3)nnn2-c2nonc2N)cc1	nt	10.4	nt	-2.8	3.4	-5.8
Cc1cc(NC(=O)CSc2nnc(-c3c[nH]c4ccccc34)n2-c2ccc(Cl)cc2)no1	12.2	14.3	88.8*	6.0	-6.0	-0.3
CCOC(=O)C1(Cc2cccc(F)c2)CCN(Cc2cnc(C)s2)CC1	-8.3	2.4	32.0	8.2	0.0	1.2
CCOc1cc(CO)cc(Br)c1OCC(=O)Nc1ccccc1C	-6.1	-32.0	6.4	-12.4	-1.4	-5.1
CCn1ncc(CNC(=O)C2(C)CC2(Cl)Cl)c1C (stereo not given)	-1.4	-19.3	10.5	-3.2	8.8	0.4
CC(C)(C)N(Cc1ccccc1)C(=O)COc1cccnc1[N+](=O)[O-]	-8.6	-2.2	nt	15.9	24.6	51.7*
CCOC(=O)C1(Cc2ccccc2C(F)(F)F)CCN(CCCn2cccn2)CC1	-1.7	-17.1	87.6*	18.9	47.7	-2.6
CCN(CC(=O)Nc1ccc(OC)c(OC)c1)CC(=O)Nc1ccccc1C(F)(F)F	0.3	-0.6	nt	-6.2	-15.2	3.2
Cc1ccc(C(=O)Cc2nc3ccccc3[nH]2)cc1	-5.2	-29.3	nt	4.9	15.2	5.2
O=C(/C=C/c1ccc(Cl)cc1)Nc1ccc(CN2CCOCC2)cc1	-2.3	37.0	82.4*	-1.8	22.9	-6.3
CS(=O)(=O)N(CC(=O)N1CCN(c2ccccc2F)CC1)C1CCCCC1	-3.1	-0.6	-2.6	-1.0	-2.7	-4.8
CCn1c(SCC(=O)Nc2ccc(OC)cc2)nc2c(c1=O)SCC2	-7.4	14.0	nt	3.2	-10.2	1.1
